According to ChEMBL document CHEMBL4007417, “Target Elucidation by Cocrystal Structures of NADH-Ubiquinone Oxidoreductase of Plasmodium falciparum (PfNDH2) with Small Molecule To Eliminate Drug-Resistant Malaria” (J Med Chem, 2017):
Active and inactive are the calls of the source. The rule behind the calls is not given here.

Assays:
[1] = system: Plasmodium yoelii; test: Antimalarial activity against Plasmodium yoelii YM infected in BALB/c mouse assessed as mouse survival at 30 mg/kg, sc administered BID for 4 days starting at 96 hrs post infection, 8 hrs apart by Giemsa-staining based microscopic analysis; format: functional
Summary of the method: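 Mice inoculated with 1×106 P. yoelii parasites. Subcutaneous dosing for 4 days starting 96 h post infection, given once daily or twice daily 8 h apart. Parasitemia followed on Giemsa-stained blood smears. Survival recorded at 40 days post infection; groups of n=3. DMSO-only mice served as untreated controls.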

[2] = system: Plasmodium falciparum; test: Antimalarial activity against sulfadoxine-pyrimethamine/mefloquine resistant asexual blood stage Plasmodium falciparum CP286 after 72 hrs by SYBR green-based fluorometric analysis; format: functional; settings: CP286, 72 h
Summary of the method: (§1)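 Mid-ring-stage cultures (~6-10 h post-invasion) at 1% parasitemia and 2% hematocrit, in triplicate. Twofold serial dilutions from a top concentration of 100 nM. Incubated 72 h at 37 °C under 5% CO2/5% O2/90% N2. Lysis buffer containing 5×SYBR Green I added, 20 min in the dark, fluorescence read at ex 485/em 538 nm. EC50 derived.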

[3] = system: Plasmodium falciparum; test: Antimalarial activity against chloroquine/quinine/sulfadoxine-pyrimethamine/amodiaquine-resistant asexual blood stage Plasmodium falciparum Dd2 after 72 hrs by SYBR green-based fluorometric analysis; format: functional; settings: Dd2, 72 h; summary of the method: as §1
[4] = Inhibition of Plasmodium falciparum NDH2 Y475R mutant expressed in Escherichia coli DH5alpha competent cells using NADH and ubiquinone-1 as substrate by spectrophotometric analysis
Summary of the method: (§2)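 Recombinant PfNDH2 point or double mutants assayed spectrophotometrically at 25 °C. Buffer: 50 mM MOPS pH 7.0, 150 mM NaCl, 1 mM EDTA, 0.01% Triton X-100. Substrates 50 µM NADH and 30 µM ubiquinone-1, with 0.5 nM enzyme and selected inhibitor concentrations.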

[5] = system: Plasmodium yoelii; test: Antimalarial activity against Plasmodium yoelii YM infected in BALB/c mouse assessed as time duration for parasite cure at 5 mg/kg, sc administered QD for 4 days starting at 2 hrs post infection by Giemsa-staining based microscopic analysis; format: functional
Summary of the method: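 P. yoelii-infected mice, n=3 per group. Subcutaneous injection once daily for 4 days starting at 2 h post infection. Growth inhibition determined at 24 h post treatment by blood-smear microscopy. Cure time taken as the minimum period to cure all mice in the group.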

[6] = system: Plasmodium falciparum; test: Antimalarial activity against mid/late trophozoite stage of Plasmodium falciparum 3D7 assessed as reduction in parasitemia at 10 times EC50 administered at synchronized early ring stages and then removed from culture at 2 hrs intervals after 34 hrs paraiste invasion stage and measured till 40 hrs post invasion by SYBR green-based fluorometric analysis; format: functional; design: scale not given: the % may be the effect or the level left
Summary of the method: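 Synchronized early-ring P. falciparum 3D7 treated with about 10×EC50 compound. Compound removed at 2 h intervals starting at t=34 h (trophozoite), then parasites returned to compound-free medium. Maturation through a single ~48 h asexual cycle followed.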

[7] = system: Plasmodium yoelii; test: Antimalarial activity against Plasmodium yoelii YM infected in BALB/c mouse assessed as mouse survival at 5 mg/kg, sc administered QD for 4 days starting at 2 hrs post infection by Giemsa-staining based microscopic analysis; format: functional
Summary of the method: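 Mice inoculated with 1×106 P. yoelii parasites, then dosed subcutaneously once daily for 4 days starting 2 h post infection. Parasitemia followed by microscopy of blood smears. Survival scored at 40 days post infection in groups of n=3 mice. DMSO-only controls.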

[8] = Inhibition of Plasmodium falciparum NDH2 D171R mutant expressed in Escherichia coli DH5alpha competent cells using NADH and ubiquinone-1 as substrate by spectrophotometric analysis; summary of the method: as §2
[9] = system: Plasmodium yoelii; test: Antimalarial activity against Plasmodium yoelii YM infected in BALB/c mouse assessed as time duration for parasite cure at 10 mg/kg, sc administered QD for 4 days starting at 96 hrs post infection by Giemsa-staining based microscopic analysis; format: functional
Summary of the method: (§3)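 P. yoelii-infected mice, n=3 per group. Subcutaneous injection once daily for 4 days starting at 96 h post infection. Parasitemia followed on blood-smear microscopy, with inhibition measured at 24 h post treatment. Cure time taken as the minimum period to cure all mice; survival recorded at 40 days. DMSO controls included.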

[10] = system: Plasmodium falciparum; test: Antimalarial activity against chloroquine/quinine-resistant asexual blood stage Plasmodium falciparum S35 after 72 hrs by SYBR green-based fluorometric analysis; format: functional; settings: S35, 72 h; summary of the method: as §1
[11] = system: Plasmodium yoelii; test: Antimalarial activity against Plasmodium yoelii YM infected in BALB/c mouse assessed as parasite growth inhibition at 30 mg/kg, sc administered BID for 4 days starting at 96 hrs post infection, 8 hrs apart by Giemsa-staining based microscopic analysis; format: functional; settings: read-out: GI
Summary of the method: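 P. yoelii-infected mice, n=3 per group. Subcutaneous injection twice daily, 8 h apart, for 4 days starting at 96 h post infection. Growth inhibition read from blood smears at 24 h post treatment. Cure time taken as the minimum period to cure all mice in the group. DMSO controls included.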

[12] = system: HeLa; test: Cytotoxicity against human HeLa cells assessed as reduction in cell viability up to 2 uM after 48 hrs by MTT assay; format: cell-based
Summary of the method: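 HeLa cell viability measured by MTT assay with compound at concentrations up to 2 µM.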

[13] = system: Plasmodium falciparum; test: Antimalarial activity against […] asexual blood stage Plasmodium falciparum 3D7 after 72 hrs by SYBR green-based fluorometric analysis; format: functional; settings: 3D7, 72 h; summary of the method: as §1
[14] = system: Plasmodium falciparum; test: Antimalarial activity against […] asexual blood stage Plasmodium falciparum 3D7 assessed as reduction in parasite recrudescence at 10 times EC50 for 72 hrs measured after 28 days post invasion by Giemsa staining-based light microscopic analysis; format: functional
Summary of the method: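 Parasite cultures exposed for 72 h to 10× EC50 of inhibitor. Drug then removed and cultures maintained for 28 days post treatment. Recrudescence monitored by microscopy.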

[15] = system: Plasmodium falciparum; test: Antimalarial activity against dihydroartemisinin-resistant asexual blood stage Plasmodium falciparum 803 after 72 hrs by SYBR green-based fluorometric analysis; format: functional; settings: Plasmodium falciparum, 803, 72 h; summary of the method: as §1
[16] = system: Plasmodium falciparum; test: Antimalarial activity against chloroquine-resistant asexual blood stage Plasmodium falciparum GB4 after 72 hrs by SYBR green-based fluorometric analysis; format: functional; settings: GB4, 72 h; summary of the method: as §1
[17] = system: Plasmodium falciparum; test: Synergistic antimalarial activity against Plasmodium falciparum in presence of quinine; format: functional
Summary of the method: (§4)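 In vitro drug interaction analyses with other antimalarials against P. falciparum. Experiments repeated three times; error bars s.e.m.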

[18] = system: Plasmodium yoelii; test: Antimalarial activity against Plasmodium yoelii YM infected in BALB/c mouse assessed as parasite cure level at 10 to 90 mg/kg, ip administered on days 1 post infection by Giemsa-stained microscopic analysis; format: functional, organism-based
Summary of the method: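 Mice (groups of three) inoculated with 1×10^6 P. yoelii parasites. Single intraperitoneal dose of 10, 30 or 90 mg/kg given 24 h after inoculation. DMSO-only untreated group included. Outcome followed by blood-smear microscopy for cure, with survival scored at 40 days post infection.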

[19] = Binding affinity to Plasmodium falciparum NDH2 expressed in Escherichia coli BL21 assessed as NADH Kd by SPR assay (reference value: 5.22 uM)
[20] = system: Plasmodium falciparum; test: Antimalarial activity against chloroquine/quinine/sulfadoxine-pyrimethamine/amodiaquine-resistant asexual blood stage Plasmodium falciparum PC26 after 72 hrs by SYBR green-based fluorometric analysis; format: functional; settings: PC26, 72 h; summary of the method: as §1
[21] = system: Plasmodium falciparum; test: Synergistic antimalarial activity against Plasmodium falciparum in presence of dihydroartemisinin; format: functional; summary of the method: as §4
[22] = system: Plasmodium yoelii; test: Antimalarial activity against Plasmodium yoelii YM infected in BALB/c mouse assessed reduction in parasitemia at 10 mg/kg/day, sc for 4 days by Giemsa-staining based microscopic analysis; format: functional, organism-based; summary of the method: as §3
[23] = system: Plasmodium falciparum; test: Antimalarial activity against Plasmodium falciparum 3D7 assessed as alteration of parasite morphology at 10 times EC50 dosed at ring stage […] by Giemsa staining-based light microscopic analysis; format: functional, organism-based

SMILES: Cc1c(-c2ccc(Cc3ccc(OC(F)(F)F)cc3)cc2)[nH]c2cccc(F)c2c1=O
- survival at 30 mg/kg [1]: 100%
- EC50 [2]: 9.58 nM
- EC50 [3]: 3.83 nM
- IC50 [4]: 31.7 nM
- Time [5]: 28 days
- Activity [6]: >=50%
- survival at 5 mg/kg [7]: 100%
- IC50 [8]: 9.74 nM
- Time [9]: 17 days
- EC50 [10]: 5.48 nM
- inhibition in vivo at 30 mg/kg [11]: 100%
- Activity [12]: Non-Toxic
- EC50 [13]: 11.3 nM
- Activity [14]: Active
- EC50 [15]: 5.56 nM
- EC50 [16]: 8.16 nM
- fractional inhibitory concentration index (FICI) [17]: 2.33
- Activity [18]: Active
- Kd [19]: 37.2 µM
- EC50 [20]: 5.92 nM
- fractional inhibitory concentration index (FICI) [21]: 0.56
- Activity [22]: Active
- Activity [23]: Active
